Data reported in ChEMBL document CHEMBL4196022, “Alkynyl-containing phenylthiazoles: Systemically active antibacterial agents effective against methicillin-resistant Staphylococcus aureus (MRSA)” (Eur J Med Chem, 2018).
≈ marks a conversion by molar mass, not a printed value.

Legend:
Staphylococcus aureus [1] = experiment: Antibacterial activity against methicillin-resistant Staphylococcus aureus USA300 after 20 hrs by broth microdilution assay; assay type: functional; settings: USA300, 20 h
In short: (§1)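 Broth microdilution per CLSI in cation-adjusted Mueller Hinton broth. Compounds serially diluted, in triplicate. Incubation at 37 °C for at least 20 hours. MIC taken as the lowest concentration with no visible bacterial growth.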

Staphylococcus aureus [2] = experiment: Bactericidal activity against methicillin-resistant Staphylococcus aureus USA300 up to 18 hrs by broth microdilution assay; assay type: functional; settings: USA300, 18 h, read-out: MBC99.9
Staphylococcus aureus [3] = experiment: Ratio of MBC to MIC for methicillin-resistant Staphylococcus aureus USA300; assay type: functional
In short: (§2)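 MBC/MIC ratio. […] MBC by plating no-growth wells onto tryptic soy agar at 37 °C for at least 18 h; taken as the concentration giving 99.9% growth inhibition.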

Staphylococcus aureus [4] = experiment: Antibacterial activity against methicillin-resistant Staphylococcus aureus NRS107 after 20 hrs by broth microdilution assay; assay type: functional; settings: NRS107, 20 h; in short: as §1
Staphylococcus aureus [5] = experiment: Bactericidal activity against methicillin-resistant Staphylococcus aureus NRS107 up to 18 hrs by broth microdilution assay; assay type: functional; settings: NRS107, 18 h, read-out: MBC99.9
Staphylococcus aureus [6] = experiment: Antibacterial activity against methicillin-resistant Staphylococcus aureus NRS119 after 20 hrs by broth microdilution assay; assay type: functional; settings: NRS119, 20 h; in short: as §1
Staphylococcus aureus [7] = experiment: Bactericidal activity against methicillin-resistant Staphylococcus aureus NRS119 up to 18 hrs by broth microdilution assay; assay type: functional; settings: NRS119, 18 h, read-out: MBC99.9
Staphylococcus aureus [8] = experiment: Antibacterial activity against methicillin-resistant Staphylococcus aureus NRS123 (USA400) after 20 hrs by broth microdilution assay; assay type: functional; in short: as §1
Staphylococcus aureus [9] = experiment: Bactericidal activity against methicillin resistant Staphylococcus aureus NRS123 (USA400) up to 18 hrs by broth microdilution assay; assay type: functional; settings: read-out: MBC99.9
Staphylococcus aureus [10] = experiment: Antibacterial activity against vancomycin-resistant Staphylococcus aureus VRS10 after 20 hrs by broth microdilution assay; assay type: functional; settings: VRS10, 20 h; in short: as §1
Staphylococcus aureus [11] = experiment: Bactericidal activity against methicillin resistant vancomycin-resistant Staphylococcus aureus VRS10 up to 18 hrs by broth microdilution assay; assay type: functional; settings: VRS10, 18 h, read-out: MBC99.9
Staphylococcus aureus [12] = experiment: Antibacterial activity against vancomycin-resistant Staphylococcus aureus VRS11a after 20 hrs by broth microdilution assay; assay type: functional; in short: as §1
Staphylococcus aureus [13] = experiment: Bactericidal activity against methicillin resistant vancomycin-resistant Staphylococcus aureus VRS11a up to 18 hrs by broth microdilution assay; assay type: functional; settings: read-out: MBC99.9
Staphylococcus aureus [14] = experiment: Antibacterial activity against vancomycin-resistant Staphylococcus aureus VRS12 after 20 hrs by broth microdilution assay; assay type: functional; settings: VRS12, 20 h; in short: as §1
Staphylococcus aureus [15] = experiment: Bactericidal activity against methicillin resistant vancomycin-resistant Staphylococcus aureus VRS12 up to 18 hrs by broth microdilution assay; assay type: functional; settings: VRS12, 18 h, read-out: MBC99.9
In short: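 MBC set up from the MIC plates. Aliquots from wells with no growth spotted onto tryptic soy agar and incubated at 37 °C for at least 18 hours. MBC taken as the lowest concentration giving 99.9% inhibition of bacterial growth.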

Staphylococcus aureus [16] = experiment: Potency index, ratio of vancomycin MIC to compound MIC for antibacterial activity against vancomycin-resistant Staphylococcus aureus VRS10; assay type: functional
Staphylococcus aureus [17] = experiment: Potency index, ratio of vancomycin MIC to compound MIC for antibacterial activity against vancomycin-resistant Staphylococcus aureus VRS11a; assay type: functional
Staphylococcus aureus [18] = experiment: Potency index, ratio of vancomycin MIC to compound MIC for antibacterial activity against vancomycin-resistant Staphylococcus aureus VRS12; assay type: functional
Staphylococcus aureus [19] = experiment: Ratio of MBC to MIC for methicillin-resistant Staphylococcus aureus NRS107; assay type: functional; in short: as §2
Staphylococcus aureus [20] = experiment: Ratio of MBC to MIC for methicillin-resistant Staphylococcus aureus NRS119; assay type: functional; in short: as §2
Staphylococcus aureus [21] = experiment: Ratio of MBC to MIC for methicillin-resistant Staphylococcus aureus NRS123 (USA400); assay type: functional; in short: as §2
Staphylococcus aureus [22] = experiment: Ratio of MBC to MIC for vancomycin-resistant Staphylococcus aureus VRS10; assay type: functional; in short: as §2
Staphylococcus aureus [23] = experiment: Ratio of MBC to MIC for vancomycin-resistant Staphylococcus aureus VRS11a; assay type: functional; in short: as §2
Staphylococcus aureus [24] = experiment: Ratio of MBC to MIC for vancomycin-resistant Staphylococcus aureus VRS12; assay type: functional; in short: as §2
HRT-18 cell line = experiment: Cytotoxicity against human HRT18 cells assessed as reduction in cell viability up to 32 ug/ml after 2 hrs by MTS assay; assay type: cell-based; settings: hrt-18, 2 h
[25] = Selectivity index, ratio of toxic concentration for human HRT18 cells to MIC for methicillin-resistant Staphylococcus aureus; assay type: toxicity; settings: read-out: Selectivity Index
Staphylococcus aureus [26] = experiment: Inhibition of UPPS/UPPP in vancomycin-resistant Staphylococcus aureus VRS10 assessed as potentiation of vancomycin-induced antibacterial activity by measuring fold reduction in vancomycin MIC at 0.5 times MIC preincubated for 30 mins followed by vancomycin addition measured after 20 to 22 hrs by broth microdilution assay relative to control
In short: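 VRS10 suspension pre-exposed to compound at ½ × MIC for 30 min at room temperature. […] Incubation at 37 °C for 20–22 h before the MIC was read; untreated bacteria served as control.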

Staphylococcus aureus [27] = experiment: Antibacterial activity against methicillin-resistant Staphylococcus aureus USA300 in Balb/c mouse skin infection model assessed as reduction in bacterial burden in wounded skin area at 2% administered topically twice daily for 5 consecutive days measured 12 hrs post last dose relative to control; assay type: functional; design: scale not given: the % may be the effect or the level left
In short: (§3)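 Female Balb/c mice, 8 weeks old, n=5 per group. Intradermal injection of 40 μL of 1.32×10^9 CFU/mL USA300; a wound formed by ~66 h. Treated topically with a 2% suspension in petroleum jelly twice daily for 5 days; the vehicle group served as control. Wounds excised 12 h after the last dose, homogenized in PBS and plated on mannitol salt agar; sites also observed for redness and swelling.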

Mus musculus [28] = experiment: Induction of inflammation in Balb/c mouse infected with methicillin-resistant Staphylococcus aureus USA300 assessed as redness around wounded skin area at 2% administered topically twice daily for 5 consecutive days measured 12 hrs post last dose relative to control; assay type: organism-based; settings: in vivo, topical_or_ocular; in short: as §3
Mus musculus [29] = experiment: Induction of inflammation in Balb/c mouse infected with methicillin-resistant Staphylococcus aureus USA300 assessed as swelling around wounded skin area at 2% administered topically twice daily for 5 consecutive days measured 12 hrs post last dose; assay type: organism-based; settings: in vivo, topical_or_ocular; in short: as §3
Mus musculus [30] = experiment: Toxicity in wounded skin area of Balb/c mouse infected with methicillin-resistant Staphylococcus aureus USA300 at 2% administered topically twice daily for 5 consecutive days measured 12 hrs post last dose; assay type: organism-based; settings: in vivo, topical_or_ocular; in short: as §3

| Compound | MIC (Staphylococcus aureus [1]) | MBC (Staphylococcus aureus [2]) | Ratio (Staphylococcus aureus [3]) | MIC (Staphylococcus aureus [4]) | MBC (Staphylococcus aureus [5]) | MIC (Staphylococcus aureus [6]) | MBC (Staphylococcus aureus [7]) | MIC (Staphylococcus aureus [8]) | MBC (Staphylococcus aureus [9]) | MIC (Staphylococcus aureus [10]) | MBC (Staphylococcus aureus [11]) | MIC (Staphylococcus aureus [12]) | MBC (Staphylococcus aureus [13]) | MIC (Staphylococcus aureus [14]) | MBC (Staphylococcus aureus [15]) | Ratio (Staphylococcus aureus [16]) | Ratio (Staphylococcus aureus [17]) | Ratio (Staphylococcus aureus [18]) | Ratio (Staphylococcus aureus [19]) | Ratio (Staphylococcus aureus [20]) | further results |
| --- | --- | --- | --- | --- | --- | --- | --- | --- | --- | --- | --- | --- | --- | --- | --- | --- | --- | --- | --- | --- | --- |
| C/C(=N\NC1=NCCN1)c1sc(-c2ccc(C#CC3CCCCC3)cc2)nc1C | 8 µg/mL (≈ 19.7 µM) | 8 µg/mL (≈ 19.7 µM) | <=3 |  |  |  |  |  |  |  |  |  |  |  |  |  |  |  |  |  |  |
| CCCCCC#Cc1ccc(-c2nc(C)c(/C(C)=N/NC3=NCCN3)s2)cc1 | 4 µg/mL (≈ 10.2 µM) | 8 µg/mL (≈ 20.3 µM) | <=3 | 16 µg/mL (≈ 40.7 µM) | 32 µg/mL (≈ 81.3 µM) | 16 µg/mL (≈ 40.7 µM) | 32 µg/mL (≈ 81.3 µM) | 16 µg/mL (≈ 40.7 µM) | 32 µg/mL (≈ 81.3 µM) | 8 µg/mL (≈ 20.3 µM) | 64 µg/mL (≈ 163 µM) | 8 µg/mL (≈ 20.3 µM) | 16 µg/mL (≈ 40.7 µM) | 16 µg/mL (≈ 40.7 µM) | 32 µg/mL (≈ 81.3 µM) | >100 | >100 | >100 | <=3 | <=3 | Ratio (Staphylococcus aureus [21]): <=3; Ratio (Staphylococcus aureus [22]): <=3; Ratio (Staphylococcus aureus [23]): <=3; Ratio (Staphylococcus aureus [24]): <=3 |
| C/C(=N\NC1=NCCN1)c1sc(-c2ccc(C#CC(C)(C)N)cc2)nc1C | > 64 µg/mL | > 64 µg/mL | <=3 |  |  |  |  |  |  |  |  |  |  |  |  |  |  |  |  |  |  |
| CCCCCCC#Cc1ccc(-c2nc(C)c(/C(C)=N/NC3=NCCN3)s2)cc1 | 8 µg/mL (≈ 19.6 µM) | 16 µg/mL (≈ 39.3 µM) | <=3 |  |  |  |  |  |  |  |  |  |  |  |  |  |  |  |  |  |  |
| C/C(=N\NC(=N)N)c1sc(-c2ccc(C#Cc3ccccc3)cc2)nc1C | 1 µg/mL (≈ 2.68 µM) | 1 µg/mL (≈ 2.68 µM) | <=3 | 2 µg/mL (≈ 5.35 µM) | 2 µg/mL (≈ 5.35 µM) | 1 µg/mL (≈ 2.68 µM) | 2 µg/mL (≈ 5.35 µM) | 1 µg/mL (≈ 2.68 µM) | 4 µg/mL (≈ 10.7 µM) | 1 µg/mL (≈ 2.68 µM) | 2 µg/mL (≈ 5.35 µM) | 1 µg/mL (≈ 2.68 µM) | 2 µg/mL (≈ 5.35 µM) | 2 µg/mL (≈ 5.35 µM) | 2 µg/mL (≈ 5.35 µM) | >100 | >100 | 8 | <=3 | <=3 | Ratio (Staphylococcus aureus [21]; read-out: Ratio): 4; Ratio (Staphylococcus aureus [22]): <=3; Ratio (Staphylococcus aureus [23]): <=3; Ratio (Staphylococcus aureus [24]): <=3; Activity (HRT-18 cell line): Non-Toxic; selectivity ratio [25]: 7 to 31; fold change (FC) (Staphylococcus aureus [26]): 512 |
| C/C(=N\NC(=N)N)c1sc(-c2ccc(C#CC(C)(C)C)cc2)nc1C | 4 µg/mL (≈ 11.3 µM) | 4 µg/mL (≈ 11.3 µM) | <=3 | 2 µg/mL (≈ 5.66 µM) | 4 µg/mL (≈ 11.3 µM) | 2 µg/mL (≈ 5.66 µM) | 2 µg/mL (≈ 5.66 µM) | 4 µg/mL (≈ 11.3 µM) | 16 µg/mL (≈ 45.3 µM) | 4 µg/mL (≈ 11.3 µM) | 4 µg/mL (≈ 11.3 µM) | 2 µg/mL (≈ 5.66 µM) | 8 µg/mL (≈ 22.6 µM) | 4 µg/mL (≈ 11.3 µM) | 4 µg/mL (≈ 11.3 µM) | >100 | >100 | 4 | <=3 | <=3 | Ratio (Staphylococcus aureus [21]; read-out: Ratio): 4; Ratio (Staphylococcus aureus [22]): <=3; Ratio (Staphylococcus aureus [23]; read-out: Ratio): 4; Ratio (Staphylococcus aureus [24]): <=3; Activity (HRT-18 cell line): Non-Toxic; selectivity ratio [25]: 7 to 31 |
| C/C(=N\NC1=NCCN1)c1sc(-c2ccc(C#CC(C)(C)C)cc2)nc1C | 2 µg/mL (≈ 5.27 µM) | 4 µg/mL (≈ 10.5 µM) | <=3 | 2 µg/mL (≈ 5.27 µM) | 4 µg/mL (≈ 10.5 µM) | 2 µg/mL (≈ 5.27 µM) | 2 µg/mL (≈ 5.27 µM) | 4 µg/mL (≈ 10.5 µM) | 16 µg/mL (≈ 42.2 µM) | 4 µg/mL (≈ 10.5 µM) | 4 µg/mL (≈ 10.5 µM) | 4 µg/mL (≈ 10.5 µM) | 4 µg/mL (≈ 10.5 µM) | 4 µg/mL (≈ 10.5 µM) | 8 µg/mL (≈ 21.1 µM) | >100 | >100 | 4 | <=3 | <=3 | Ratio (Staphylococcus aureus [21]; read-out: Ratio): 4; Ratio (Staphylococcus aureus [22]): <=3; Ratio (Staphylococcus aureus [23]): <=3; Ratio (Staphylococcus aureus [24]): <=3; Activity (HRT-18 cell line): Non-Toxic; selectivity ratio [25]: 7 to 31 |
| CC(=O)O[C@H]1C[C@@]2(C)[C@@H](C[C@@H](O)[C@H]3[C@@]4(C)CC[C@@H](O)[C@@H](C)[C@@H]4CC[C@@]32C)/C1=C(\CCC=C(C)C)C(=O)O [FUSIDIC ACID] |  |  |  |  |  |  |  |  |  |  |  |  |  |  |  |  |  |  |  |  | Activity (Staphylococcus aureus [27]): 78%; Activity (Mus musculus [28]): Non-Toxic; Activity (Mus musculus [29]): Non-Toxic; Activity (Mus musculus [30]): Non-Toxic |
